# In the library only some 3% were active in any assay of this set; here they are far more common.
# DSG3 Ab inh – inhibitors of pemphigus antibody binding to DSG3, primary screen, biochemical, bead-based, flow cytometry, scFv-GFP | binding (percent of control), % at 10 µM | DSG3-coupled beads, scFv-anti-DSG3-GFP binding; active compounds read low | Desmoglein-3 (Homo sapiens), P32926 | 310,000 compounds, 0.48% hits | AID 588358, 2011;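 active = binding more than 3 SD below its plate's average and above zero; inconclusive = below that plate limit but binding exactly zero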;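 also: hits lower antibody fragment binding to DSG3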
# HNF4A DNA FP – change in binding of human HNF4A to DNA, primary screen, biochemical, fluorescence polarization, FITC-DNA; Hepatocyte nuclear factor 4-alpha (Homo sapiens), P41235; 1 h; activity change, % at 10 µM; 360,000 compounds, 0.3% hits; AID 1224865, 2016; in the data active = activity change above about 30%, passing the limit was not always enough
# Target sequence (P41235 whole entry, looked up): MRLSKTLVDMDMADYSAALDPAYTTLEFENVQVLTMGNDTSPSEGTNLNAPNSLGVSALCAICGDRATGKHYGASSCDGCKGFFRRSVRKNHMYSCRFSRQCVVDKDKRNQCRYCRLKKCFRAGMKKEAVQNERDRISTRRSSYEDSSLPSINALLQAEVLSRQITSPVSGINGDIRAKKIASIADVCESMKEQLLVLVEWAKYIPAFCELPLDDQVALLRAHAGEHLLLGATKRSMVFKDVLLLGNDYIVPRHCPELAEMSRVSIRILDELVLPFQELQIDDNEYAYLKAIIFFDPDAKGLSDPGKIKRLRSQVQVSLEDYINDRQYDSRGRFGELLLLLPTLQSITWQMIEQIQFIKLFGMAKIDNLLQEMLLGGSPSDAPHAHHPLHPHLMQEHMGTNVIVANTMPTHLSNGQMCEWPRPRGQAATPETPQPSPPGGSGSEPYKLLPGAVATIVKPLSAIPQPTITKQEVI
# Cardio protect – cardioprotection against H2O2-induced cell death, primary screen, uHTS, H9c2 cells, ATPLite luminescence; H9c2 cardiomyocytes, H2O2 injury protection, 2 h; protection from H2O2 cell death, % at 20 µM; 360,000 compounds, 0.63% hits;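 active = compounds giving at least 50% protection of heart cells from peroxide-induced death in the single-dose screen, raw or plate-pattern-corrected value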;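 also: 0% = DMSO wells with peroxide and 100% = DMSO wells without peroxide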
# SENP1 inh – human SENP1 catalytic domain inhibitors, primary screen, biochemical, FRET, uHTS. AID 624204, 2012. 360,000 compounds, 0.21% hits. inhibition, % at 10 µM. Sentrin-specific protease 1 (Homo sapiens), Q9P0U3. recombinant SENP1 catalytic domain, CyPet-SUMO1-YPet FRET cleavage;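 active = inhibition at least 30% at 10 µM, raw YFP signal under a set limit, fluorescence ratio 0.5 to 1.5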;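 also: 0% = enzyme with DMSO and 100% = no enzyme wells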
#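 material = recombinant human SENP1 catalytic domain, His6-tagged | quantity = 20 pM enzyme | reagent = 25 nM SUMO1 FRET substrate | compound dosing = 10 µM single point, 0.5% DMSO | timing = 50 min enzyme reaction, room temperature, light-protected | detection = FRET, CFP and YFP emission | control set = no-enzyme low, enzyme-DMSO high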
# Granule exo inh – LAMP-1 surface exposure blockers, TALL-104 cells – cell-based, flow cytometry, MLPCN library, primary screen; TALL-104 LAMP-1 surface exposure; cells stimulated with thapsigargin and PMA; inhibition, % at 10 µM; 360,000 compounds, 0.66% hits;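 active = inhibition above about 55%, limit read from the data; inconclusive = no clear call, values can overlap the other calls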
# Myeloid diff 2 – induction of myeloid progenitor differentiation, primary screen, cell-based, flow cytometry, MLPCN library; ER-HoxA9 myeloid progenitors, lysozyme-GFP differentiation; 360,000 compounds, 1% hits; calls only at 10 µM;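 active = normalized GFP-positive differentiation at or above the plate's own cutoff, the solvent-only control mean plus 3 SD; inconclusive = no clear call, values can overlap the other calls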;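 also: cells exposed to compound for four days before flow analysis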
# * hit, by the source's call; i = inactive; ? = inconclusive; · = no result shown; + = active, no number.
SMILES,DSG3 Ab inh,HNF4A DNA FP,Cardio protect,SENP1 inh,Granule exo inh,Myeloid diff 2
Cc1cc(-c2ccccc2C(=O)O)on1,111,2,11,0,-4,i
CCOC(=O)Cc1csc(NC(=O)NC2(C(F)(F)F)Oc3ccccc3O2)n1,99,2,50*,2,1,i
Clc1ccc(-c2cc(-c3nnc4n3CCCCC4)c3ccccc3n2)cc1,98,-1,-5,2,0,+
Cc1cc(C(=O)N2CCCC(CO)(Cc3ccc(F)cc3F)C2)nn1C (centres undefined),109,-2,-5,1,8,+
CC(=O)Nc1cccc(NC(=O)c2cc(-c3cccnc3)nc3ccc(Cl)cc23)c1,87,17,65*,2,-1,i
O=C(NC(Cc1nn[nH]n1)C(=O)OCc1ccccc1)OCc1ccccc1 (centres undefined),109,3,0,1,-3,i
COc1ccc2c(c1)c(=O)oc1cc(OCC(=O)NCC3CCC(C(=O)O)CC3)ccc12 (centres undefined),-19*,-2,-5,1,4,i
COc1ccc(/C=N/Nc2nc(NCc3ccco3)nc(Nc3ccc(OC)cc3)n2)cc1,45,-3,1,-1,-4,i
CCC(C)NCC(=O)Nc1ccc(-c2nc3cc(NC(=O)CNC(C)CC)ccc3o2)cc1 (centres undefined),·,0,-15,-2,0,+
CCN(CC)CCN(C(=O)c1cc2ccccc2cc1OC)c1nc2ccc(F)cc2s1,106,1,7,1,50,?
O=S(=O)(Cc1ccccc1)C(CCCc1ccccc1)S(=O)(=O)Cc1ccccc1,137,-4,-3,0,-3,+
O=C1CCCN1C(=O)CSc1ccc2ccccc2n1,103,4,10,1,7,i
Cc1nc2ccccc2nc1OCc1ccc([N+](=O)[O-])cc1,105,4,8,0,-4,i
CCOc1c(C)cnc2c1c(=O)n(Cc1ccccc1Cl)c(=O)n2C,95,-3,-3,-5,0,i
O=c1c2ccccc2sn1-c1cccc(Cl)c1,40*,1,-32,0,38,i
O=C(CC1C(=O)NCCN1CCCc1ccccc1)NCCc1ccccc1Cl (centres undefined),·,0,5,-7,0,i
CCC(CO)[n+]1c(C)cc(/C=C2\Sc3ccccc3N2Cc2ccccc2)cc1C (centres undefined),224,13,-12,-33,20,+
CC1(C)CC(=O)C=C(c2n[nH]nc2C2=CCCCC2)C1,108,3,7,-34,0,i
CC(=O)c1cccc(OCC(=O)N(Cc2ccco2)c2c(N)n(Cc3ccccc3)c(=O)[nH]c2=O)c1,91,-4,0,-4,-1,+
O=C(N/N=C/c1ccccn1)c1cccs1,99,3,56*,-3,-2,i
Cc1ccc(-n2c(-c3ccc(Br)cc3)c[n+]3c2CCc2ccc4cccnc4c2-3)cc1,106,1,-19,1,72*,i
CCOC(=O)C1=NN(C(=O)c2ccc(C)cc2)C(O)(c2ccc(Cl)cc2)C1 (centres undefined),·,4,37,31*,1,i
COc1ccc(OC)c(N/C=C/C(=C(C#N)C#N)N(C)C)c1,105,0,10,-4,-2,i
CSCC[C@H](NC(=O)OC(C)(C)C)C(=O)NCC1CCC(C(=O)N[C@@H](Cc2ccccc2)C(=O)O)CC1 (some centres undefined),105,8,1,1,10,+
N#C/C(=C(/O)COC(=O)c1ccc(C#N)cc1)c1nc2ccccc2s1,99,14,-12,-52,-2,+
SMILES,DSG3 Ab inh,HNF4A DNA FP,Cardio protect,SENP1 inh,Granule exo inh,Myeloid diff 2
Cc1cccc(Oc2cc([N+](=O)[O-])cc3c2C(=O)Nc2ccccc2O3)c1,108,-3,-22,28,-3,i
O=C(COc1ccccc1)Nc1c2c(nn1-c1ccc(F)cc1)CS(=O)(=O)C2,112,-1,0,0,2,i
CC(=O)NC1(c2ccccc2)CCN(c2cc(C)nc(-c3ccccc3)n2)CC1,85,0,11,1,9,i
O=C(CCc1nc2ccccc2c(=O)[nH]1)Nc1ccc(Cl)c(Cl)c1,104,7,60*,-14,-2,i
CCOC(=O)Cc1c(C)nc2cc(C)nn2c1C,92,0,8,1,3,i
CCC(C)[C@H](NC(=O)NCCCn1ccnc1)C(=O)OC (some centres undefined),110,-3,2,2,-5,i
Cc1cccn2c(=O)c(/C=C(\C#N)S(=O)(=O)c3ccccc3)c(N3CCCCC3)nc12,114,19,-4,-38,-2,i
COC(=O)c1c(C)[nH]c(C(=O)CC#N)c1C,95,2,-1,14,3,+
Cc1ccc(C2=NOC(C)(c3nnc(-c4ccc(Cl)cc4)o3)C2)cc1 (centres undefined),102,36*,-2,3,1,i
CCOC(=O)c1c(NC(=O)c2ccccc2N(C)S(=O)(=O)c2ccccc2)sc2c1CCCC2,100,1,-14,-2,0,·
Cc1coc(NC(=O)CSc2nc(-c3ccc(Cl)cc3)cc(C(F)(F)F)c2C#N)n1,91,5,-12,5,-2,+
COc1ccc(-n2c(COc3ccc(C)cc3)nnc2SCC(N)=O)cc1,101,1,-1,0,-1,+
Cc1cc(SCC(=O)OCC(=O)N(CCC#N)c2ccccc2)nc2ccccc12,103,0,3,3,0,i
COc1ccc(NC(=O)/C(Cl)=C(/Cl)S(=O)(=O)Cc2ccccc2)cn1,114,-1,-28,-1,100*,?
O=C(NCCCN1CCOCC1)c1nn(-c2ccccc2)c(=O)c2ccccc12,105,-2,-5,0,3,i
O=C1C(=O)N(CCCc2ccccc2)c2ccccc21,97,-6,7,-1,76*,?
C[C@]12CC[C@@H]3c4ccc(O)cc4CC[C@H]3[C@@H]1C[C@@H](O)[C@@H]2O,94,3,9,1,-2,i
CCOc1cccc(C(=O)Nc2ccc(N3CCN(S(C)(=O)=O)CC3)cc2)c1,-22*,-1,-11,0,0,i
CC1OC(c2ccccc2)OC2COC(c3ccccc3)OC12 (centres undefined),-6.5*,3,4,1,-7,i

# From PubChem
